MEP2-GFP yeast: alters MEP2-GFP fluorescence in TOR pathway yeast screen; S. cerevisiae MEP2-GFP strain, flow cytometry GFP, 3 h; 100% = DMSO control level; GFP response vs DMSO, % at 10 µM; 0.51% of 330,000 active; AID 2016;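 active = GFP response versus DMSO above a set limit, roughly screen mean plus 3 SD, cut at about 180% in these data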;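 note: median GFP fluorescence of the barcode-gated MEP2-GFP cells per well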
CIT2-GFP yeast: modulators of TOR pathway CIT2-GFP in S. cerevisiae; S. cerevisiae CIT2-GFP strain, flow cytometry, 3 h; 100 means same as DMSO wells; GFP response vs DMSO, % at 10 µM; 0.065% of 320,000 active;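 active = GFP response relative to DMSO above a set limit, near the screen mean plus 3 SD, cut at about 150% in these data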;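 note: ratio of well median GFP fluorescence to mean of DMSO wells on the plate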
T cell modulator: modulates CD8 T cell binding to vesicles. 2C CD8+ T cell-vesicle binding, flow cytometry; stronger effect = lower value. response (vesicle binding), % at 7 µM. 0.068% of 330,000 active. AID 2052;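 active = response, share of CD8 T cells binding vesicles, and their 90th percentile fluorescence all below set limits, cut at about 80% in these data, passing the limit was not always enough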;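 note: values below 100% mean blocked vesicle binding to the CD8+ T cells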
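Read-out – percent CD8+ FL2 mean versus row control · System – murine 2C transgenic CD8+ T lymphocytes · Times – 1.5 h cell–vesicle binding at 37 °C, then 20 min icy labelling · Control set – naked vesicles low, QL9 vesicles with vehicle high · Detection – cytometric PE anti-B7-1 and Alexa647 anti-CD8 signals after 1% paraformaldehyde fixation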
RPL19A-GFP yeast: alters RPL19A-GFP fluorescence in TOR pathway yeast screen; S. cerevisiae RPL19A-GFP strain, flow cytometry, 3 h; stronger effect = lower value; percent response vs DMSO, % at 10 µM; 0.3% of 330,000 active;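 active = percent response vs DMSO below 50%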;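 note: median channel GFP fluorescence of the barcoded RPL19A-GFP strain; ratio of sample median GFP to plate DMSO average so 100% = DMSO; lower means less RPL19A-GFP as with rapamycin TOR inhibition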
LAP4-GFP MLPCN: alters LAP4-GFP fluorescence in TOR pathway yeast screen; S. cerevisiae LAP4-GFP multiplex, flow cytometry GFP, 3 h; median GFP as percent of DMSO wells; GFP response vs DMSO, % at 10 µM; 0.34% of 320,000 active;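 active = GFP response vs DMSO above a set limit, about the screen mean plus 3 SD, cut at about 150% in these data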
AGP1 TOR yeast: yeast TOR pathway AGP1-GFP modulation | GFP response vs DMSO, % at 10 µM | 0.02% of 320,000 active | S. cerevisiae AGP1-GFP multiplex flow cytometry, 3 h; GFP as percent of DMSO wells | AID 2066;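 active = GFP response relative to DMSO above a set limit, near screen average plus 3 SD, cut at about 150% in these data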;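 note: median GFP channel fluorescence of the gated AGP1 strain per well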
LAP4 cherry2: reconfirmed LAP4-GFP TOR pathway modulator in yeast. 20% of 590 active. GFP response vs DMSO, % at 10 µM. shares compounds with LAP4-GFP MLPCN. S. cerevisiae LAP4-GFP strain, flow cytometry GFP, 3 h. AID 2621;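 active = GFP signal as percent of the solvent control above about 150%, meaning raised reporter expression, limit read from the data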;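 note: ratio of well median GFP fluorescence to plate DMSO mean so 100% = DMSO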
MEP2-GFP pick2: reconfirmed MEP2-GFP TOR pathway modulator in yeast | shares compounds with LAP4-GFP MLPCN | S. cerevisiae MEP2-GFP strain, flow cytometry GFP, 3 h | GFP response vs DMSO, % at 10 µM | 10% of 590 active;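 active = GFP signal above 150% of the solvent control wells, that is a rise of more than half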;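 note: median channel GFP fluorescence of all gated yeast cells per well; ratio of median GFP to plate DMSO average so 100% = DMSO level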
RPL19A-GFP pick2: yeast RPL19A-GFP TOR reporter modulation, second cherry pick | shares compounds with LAP4-GFP MLPCN | S. cerevisiae RPL19A-GFP strain, flow cytometry GFP, 3 h; stronger effect = lower value; 100% means same as DMSO wells | GFP response vs DMSO, % at 10 µM | 3% of 590 active;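 active = under 65% GFP response relative to DMSO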;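 note: median GFP channel fluorescence per well over the all cells gate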
CIT2-GFP pick2: second confirmation of modulators of TOR reporter CIT2-GFP in yeast. AID 2624. S. cerevisiae CIT2-GFP strain, flow cytometry GFP, 3 h; DMSO control wells read 100%. shares compounds with LAP4-GFP MLPCN. GFP response vs DMSO, % at 10 µM. 8% of 590 active;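 active = GFP response vs DMSO above about 150%, limit read from the data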;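 note: median green fluorescence per well over all gated yeast cells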
AGP1 GFP CP2: yeast AGP1-GFP TOR reporter modulation, second cherry pick; shares compounds with LAP4-GFP MLPCN; S. cerevisiae AGP1-GFP strain, flow cytometry GFP, 3 h; percent response vs DMSO, % at 10 µM; 590 tested, under 10 active;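 active = over 150 percent of DMSO response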;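 note: median GFP channel fluorescence over all cells without mother daughter split; sample median GFP divided by mean DMSO control so 100% equals DMSO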
Yeast autofluor: counter-screen for compound autofluorescence in yeast s288c cells | shares compounds with LAP4-GFP MLPCN | fluorescence change (kMESF span) at 33 µM | S. cerevisiae s288c, 520 nm autofluorescence, flow cytometry, 3 h; stronger effect = higher value; zero means same as solvent-only cells | 610 tested, under 10 active;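 active = fluorescence span over the dose series, or activity score, above about 33, limit read from the data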
An asterisk follows results filed as active; . = not tested or not shown. An excerpt weighted towards active compounds, which were near 0.96% of everything screened.

SMILES | MEP2-GFP yeast | CIT2-GFP yeast | T cell modulator | RPL19A-GFP yeast | LAP4-GFP MLPCN | AGP1 TOR yeast | LAP4 cherry2 | MEP2-GFP pick2 | RPL19A-GFP pick2 | CIT2-GFP pick2 | AGP1 GFP CP2 | Yeast autofluor
C=CCOc1ccc(C(c2c(O)nc(SC)[nH]c2=O)c2c(O)nc(SC)[nH]c2=O)cc1 | 93 | 97 | 465 | 96 | 105 | 95 | . | . | . | . | . | .
CCc1ccc(-c2nc(SCC(=O)N(C)C3CCS(=O)(=O)C3)n[nH]2)cc1 (configuration not stated) | 99 | 101 | 258 | 99 | 101 | 108 | . | . | . | . | . | .
Cc1ccc(C(=O)NCC(=O)Nc2ccc(S(=O)(=O)Nc3cc(C)nc(C)n3)cc2)cc1 | 104 | 96 | 206 | 85 | 153* | 101 | 100 | 98 | 101 | 103 | 98 | .
COc1ccc(NC(=O)N(C)C[C@H]2Oc3c(NC(=O)C4CCCCC4)cccc3C(=O)N([C@H](C)CO)C[C@@H]2C)cc1 | 97 | 80 | 267 | 89 | 86 | 93 | . | . | . | . | . | .
O=C(/C=C/c1cccs1)NNC(=O)c1cccc([N+](=O)[O-])c1 | 108 | 105 | 435 | 101 | 94 | 100 | . | . | . | . | . | .
O=S(=O)(c1cccc(F)c1)N1CCN(C(=S)NCc2ccccc2)CC1 | 103 | 109 | 170 | 99 | 91 | 96 | . | . | . | . | . | .
CN(Cc1ccc(Cl)s1)C(=O)CSc1nnc(C2CC2)n1C1CC1 | 92 | 87 | 198 | 97 | 98 | 97 | . | . | . | . | . | .
COc1ccc(C2OC34CCCCC3C(C#N)(C#N)C2(C#N)C(=N)O4)cc1 (configuration not stated) | 139 | 80 | 174 | 63 | 93 | 32 | 94 | 96 | 100 | 106 | 96 | .
COc1cccc(-c2ncc3ccccc3c2COC(=O)c2cccc(Br)c2)c1 | 103 | 81 | 484 | 95 | 159* | 101 | 132 | 98 | 91 | 105 | 96 | .
CCC(=O)Nc1ccc(NC(=O)c2cc3ccccc3o2)cc1 | 103 | 105 | 231 | 104 | 107 | 110 | . | . | . | . | . | 0.2
ClC(Cl)(c1nnnn1-c1ccccc1)c1nnnn1-c1ccccc1 | 83 | 86 | 185 | 93 | 232* | 64 | 265* | 148 | 92 | 132 | 96 | 1.6
CC(C)c1cc(-c2cc(C(=O)Nc3ccccc3)on2)nc(NCC2CC2)n1 | 107 | 80 | 908 | 92 | 104 | 91 | 99 | 106 | 100 | 93 | 99 | .
CCOc1ccc(S(=O)(=O)NCCC(=O)N2CC=C(c3ccccc3)CC2)cc1 | 88 | 85 | 589 | 89 | 101 | 85 | . | . | . | . | . | .

Screens from PubChem.
